Test results: ChEMBL document CHEMBL3616437, “Thiazole compounds with activity against Cryptococcus gattii and Cryptococcus neoformans in vitro” (Eur J Med Chem, 2015)
Converted amounts (≈) assume the structure as drawn.

Experiments:
Cryptococcus neoformans = test: Antifungal activity against Cryptococcus neoformans ATCC 24067 after 48 to 72 hrs by broth microdilution method; type: functional
Method in brief: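 CLSI M27-A3 broth microdilution. Isolates subcultured twice on SDA, 48 h at 35°C. Saline suspension adjusted to 70% transmittance at 530 nm, then diluted to 1-5 x10^3 cells/mL in RPMI with L-glutamine, 0.165 M MOPS, pH 7.0. Compounds in DMSO, tested at […]. 35°C for 48-72 h. MIC read visually as the lowest concentration giving an optically clear well.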

[1] = Cytotoxicity against C57BL/6 mouse peritoneal macrophages assessed as cell viability measured after 48 hrs by MTT assay; type: cell-based; settings: C57BL/6, Peritoneal macrophage cell
Method in brief: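 Thioglycollate-elicited peritoneal macrophages from male C57BL/6 mice, 6–8 weeks old, in RPMI with 10% FBS. Seeded 1 x 10^5 cells/well, pre-incubated 24 h at 37°C. Exposed 48 h at 37°C, 5% CO2, to eight nonserial dilutions from 100 to 0.0128 µM, with 0.5% DMSO control. MTT read-out, % inhibition versus DMSO control. IC50 reported as median with 95% CI. Triplicate, two independent experiments.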

Vero = test: Cytotoxicity against African green monkey Vero cells assessed as cell viability measured after 48 hrs by MTT assay; type: cell-based; settings: Chlorocebus sabaeus
Method in brief: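 VERO cells in D-MEM with 5% FBS, used up to 20 passages. Seeded 1 x 10^4 cells/well, pre-incubated 24 h at 37°C. Exposed 48 h at 37°C, 5% CO2, to eight nonserial dilutions from 100 to 0.0128 µM, with 0.5% DMSO control. MTT reduction read-out, corrected for background and blank. IC50 reported as median with 95% CI. Triplicate, two independent experiments.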

[2] = Selectivity index, ratio of IC50 for African green monkey Vero cells to MIC for Cryptococcus neoformans ATCC 24067; type: toxicity, cell-based
[3] = Selectivity index, ratio of IC50 for C57BL/6 mouse peritoneal macrophages to MIC for Cryptococcus neoformans ATCC 24067
Method in brief: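 SI = IC50/MIC. Thioglycollate-elicited peritoneal macrophages from C57BL/6 mice are seeded at 1 x 10^5/well. They are exposed for 48 h at 37°C to eight concentrations from 100 to 0.0128 µM. Viability read by MTT versus 0.5% DMSO control, triplicate in two experiments.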

| Compound | MIC (Cryptococcus neoformans) | IC50 [1] | IC50 (Vero) | selectivity ratio [2] | Ratio [3] |
| --- | --- | --- | --- | --- | --- |
| Clc1ccc(-c2csc(N/N=C3\CCCC\C3=C/c3ccccc3)n2)cc1 | 7.8 µM (≈ 3.07 µg/mL) | > 100 µM | > 100 µM | 12.8 | 12.8 |
| C(=C1/CCCC/C1=N\Nc1nc(-c2ccccc2)cs1)/c1ccccc1 | 15.6 µM (≈ 5.61 µg/mL) | > 100 µM | > 100 µM | 6.41 | 6.41 |
| COc1ccc(/C=N/Nc2nc(-c3ccc(Cl)cc3)cs2)cc1OC | 15.6 µM (≈ 5.83 µg/mL) | > 100 µM | > 100 µM | 6.41 | 6.41 |
| COc1ccc(-c2csc(N/N=C3\CCCC\C3=C/c3ccccc3)n2)cc1 | 7.8 µM (≈ 3.04 µg/mL) | > 100 µM | > 100 µM | 12.8 | 12.8 |

More lines, main results first:

| MIC (Cryptococcus neoformans) | Compound | IC50 [1] | IC50 (Vero) | selectivity ratio [2] | Ratio [3] |
| --- | --- | --- | --- | --- | --- |
| > 250 µM | CN(C)c1ccc(/C=N/Nc2nc(-c3ccccc3)cs2)cc1 | – | – | – | – |
| > 250 µM | COc1ccc(-c2csc(N/N=C/c3ccccc3)n2)cc1 | – | – | – | – |
| > 250 µM | COc1ccc(-c2csc(N/N=C/c3ccncc3)n2)cc1 | – | – | – | – |
| > 250 µM | COc1ccc(-c2csc(N/N=C/c3ccc(C)cc3)n2)cc1 | – | – | – | – |
| > 250 µM | COc1ccc(-c2csc(N/N=C/c3ccc(N(C)C)cc3)n2)cc1 | – | – | – | – |
